Experimental data taken from the RNAGym collection of RNA variant scans (doi:10.1126/science.aae0568).
Variants at the floor of the assay were thinned out.

B1: tRNA (parent)
chain: GUUCCGUUGGCGUAAUGGUAACGCGUCUCCCUCCUAAGGAGAAGACUGCGGGUUCGAGUCCCGUACGGAACG

Variants of: B1
Experiment: yeast fitness relative to wild type (ratio to wild type); higher = fitter; tRNA-Arg(CCU), competitive growth, 37 C, YPD
How it was run: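 Variants of the tRNA-Arg(CCU) gene were chemically synthesised with a 3% per-site mutation rate across 69 sites and placed at the native genomic locus in Saccharomyces cerevisiae. Six parallel replicates of the pooled strains were competed in YPD at 37°C for 24 hours, and gene amplicons from the start and end populations were read by 100-nucleotide paired-end sequencing. Darwinian fitness relative to wild type was derived from changes in genotype frequencies. Genotypes required ≥ 100 starting reads, and estimates < 0.5 were set to 0.5.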

Variant | yeast fitness
GUUGCGUUGGCGUAAUGGUAACGCAUCUCCCUCCUAAGGAGAAGACUGCGGGUUCGAGUCCCGUACGGAACG [C4G G25A] | 0.894
GUUGCGUUGGCGUAAUAGUAACGCGUCUCCCUCCUGAGGAGAAGAUUGCGGGUUCGAGUCCCGUACGGAACG [C4G G17A A36G C46U] | ≤ 0.5
GUUGCGUUGGCAUAAUGGUAACGCGUCUCUCUCCUAAGGAGAAGACUGCGGGUUCGAGUCCCAUACGCAACG [C4G G12A C30U G63A G68C] | 0.574
GUUGCGUUGGCGUAAUAGUAACGCGUCUCCCUCCUAAGGAGAGGACUGCGGGUUCGAGUCCCGUACGGAACG [C4G G17A A43G] | ≤ 0.5
GUUGCGUUGGCGUAAUGGUAACAAGUCUCCAUCCUGAGGAGAAGACUGCGGGUUCGAGUCCCGUACGGAACG [C4G G23A C24A C31A A36G] | ≤ 0.5
GUUGCGUUGGCGUAAUGCUAACGCGUCUCCCUCCUAAGGAGAAGACUGCGGGUUCGAGUCCCGUACGGACCG [C4G G18C A70C] | 0.508
GUUGCGUUGGCGUAAUUGUAACACGUCUCCCUCCUAAGGAGAAGACUGCGGGUUAGAGUCACGUACGGAACG [C4G G17U G23A C55A C61A] | ≤ 0.5
GUUGCGUUGGCGUAAUAGUAACGCGUCUCCCUCCUAAGGAGAAGACUGCGGGUUCGAGUCCCGUACGGAACG [C4G G17A] | 0.724
GUUGCGUUGGCCUAAUGGUAACGCGUCUCCCUCCUAAGGGGAAGACUGCGGGUUCGAGUCCCGUACGGAACG [C4G G12C A40G] | ≤ 0.5
GUUGCGUUGGCGUAAUAGUAACGCGUCUCCCUCCUAAGGAGAAGACUGCGGGUUCGAGUCCCGUAUGGAACG [C4G G17A C66U] | 0.596
GUUGCGUUGGCGUAAUAGUAACGCGCCUCCCUCCUAAGGGGAAGACUGCGGGUUCGAGUCCCGUACGGACCG [C4G G17A U26C A40G A70C] | 0.793
GUUGCGUUGGCGUAAUGGUAACGCGUCUCCCUCCUAAGGAGAAGACUAUACGUUCGAGUCCCGAACGGACCG [C4G G48A C49U G50A G51C U64A A70C] | ≤ 0.5
GUUGCGUUGUCGUUAUGGUAACGUGUCUCCCUUCUAAGGAGAAGACUGCGGAUUCGAGUCCCGUAUGGAACG [C4G G10U A14U C24U C33U G52A C66U] | ≤ 0.5
GUUGCGUUGGCGUAAUGGUAACCCGUCUCCCUCCUAAGGAGAAGACUGCGGAUCCGAGUCCCGUACGGAACG [C4G G23C G52A U54C] | ≤ 0.5
GUUGCGUUGGCGUAAUGCUAACGCGUCUCCCUCCUAAGGAGAAGACUGCGAGUUCGAGUCCCGUACGGAACG [C4G G18C G51A] | ≤ 0.5
GUUGCGUUGGCAUAAUGGUAACGCGUCUCCCUCCUAAGGAGAAGACUGCGGGUUCGAGUCCCGUACGGAACG [C4G G12A] | 0.781
GUUGCGUUGGCGUAAUGCUAACGCGUCUCCCUCCUAAGGAGAAGACUGCGGGUUCGUGUCCCGUACGGAACG [C4G G18C A57U] | ≤ 0.5
GUUGCGUUGGCGUAAUGCUAACGCGUCUCCCUCCUAAGGAGAAGACUGCGGGUUCGAGUCCCGUACGGAACG [C4G G18C] | 0.599
GUUGCGUUGGCGUAAUGGUAACGCGUCUCCCUCCUAACGAGAAGACUGCGGGUUCGAGUCCCAUACGCGACG [C4G G38C G63A G68C A69G] | ≤ 0.5

Variant | yeast fitness
GUUGCGUUGGCGUAAUGAUAACGCGUCUCUCUCCUAAGGAGAAGACUGCGGGUUCGAGUGCCGUACGGAACG [C4G G18A C30U C60G] | 0.515
GUUGCGUUGGCGUAAUGGUAACGCGUCUCCCUCCUAAAGAGAAGACUGCGGGUUCGAGUCCCGUAUGGAACG [C4G G38A C66U] | ≤ 0.5
GUUGCGUUGGCGUAAUCGUAAGGCGUCUCCCUCCUAAGGAGAAGACUGCGGGUUCGAGUCCCGUACGGAACG [C4G G17C C22G] | ≤ 0.5
GUUGCGUUGGCGUAAUGGUAACGCGUCUCCCUCCUAAGGAAAAGACUGCGGGUUCGAGUCCCGUAUGGAACG [C4G G41A C66U] | 0.525
GUUGCGUUGGCGUAAUAGUAACGCGUCUCUCUCCUAAGGAGAAGACUGCGGGUUCGAGUCCCGUACGGAACG [C4G G17A C30U] | ≤ 0.5
GUUGCGUUGGCAUAAUGGUAACGCGUCUCCCUCCUAAGGAGAAGACUGUGGGUUCGAGUAACGUACGGAACG [C4G G12A C49U C60A C61A] | ≤ 0.5
GUUGCGUUGGCGUAAUGCUAACGCGUCUCCCUCCUAAGGAGAAGACUGCGGGUUCGAGUCCCGUUCGGAACG [C4G G18C A65U] | ≤ 0.5
GUUGCGUUGGCGUAAUGCUAACGCGUCUCCCUCCUAAGGAGAAGACUGCGGGUUCGAGUCCCGAACGGAACG [C4G G18C U64A] | ≤ 0.5
GUUGCGUUGGCGUAAUGCUAACGCGUCUCCCUCCUAAGGAGAAGACUGCGGGUUCGAGUCCCAUACGGAACG [C4G G18C G63A] | ≤ 0.5
GUUGCGUUGGCAUAAUGGUAACGCGUCUCCCUCCUAAGGAGAAGACUGCGGGUUCGAGUCCCGUACGUAACG [C4G G12A G68U] | ≤ 0.5
GUUGCGUUGGCGUAAUGCUAACGCGUCUCCCUCCUAAGGAGAAGACUGCGGGUUCGAGUCCGGUACGGAACG [C4G G18C C62G] | ≤ 0.5
GUUGCGUUGGCGUAAUGCUAACGCGUCUCCCUGCUAAGGAAAAGACUGCGGGUUCGAGUCCCGUACGGAACG [C4G G18C C33G G41A] | ≤ 0.5
GUUGCGUUGGCGUAAUGCUAACGCGUCUCCCUCCUAAGGAGAAGAGUGCGGGUUCGAGUCCCGUACGGAACG [C4G G18C C46G] | ≤ 0.5
GUUGCGUUGGCGUAAUGAUAACGCGUCUCUCUCCUAAGGAGAAGACUGCGGGUUCGAGUCCCGUACGGAACG [C4G G18A C30U] | 0.57
GUUGCGUUGGCGUAAUAGUCACGCGUCUCCCUCCUAAGGAGAAGACUGCGGGUUCGAGUCUCGUACGGAACG [C4G G17A A20C C61U] | ≤ 0.5
GUUGCGUUGGCGUAAUAGUAACGCGUCUCCCUCCUAAGGAGAAGACUGCGGAUUCGAGUCCCGUACGGAACG [C4G G17A G52A] | ≤ 0.5
GUUGCGUUGGCGUAAUGGUAACGCGUCUCCCUCCUAAGGAGAACACAGCGGGUUCGAGUCCCGUACGGAACG [C4G G44C U47A] | 0.592
GUUGCGUUGGCGUAAUGGUAACGCGUCUCCCUCCUAAGGACAAGACUGCGGGUUCGAGUCCCGUACGGAACG [C4G G41C] | 0.834
GUUGCGUUGGCGUAAUGGUAACGCGUCUCCCUCCUAAGGACAAGAAUGCGGGUUCGAGUCCCGUACGGAACG [C4G G41C C46A] | 0.709
